The record followed here is ChEMBL document CHEMBL1140190, “Phenolic constituents of Amorpha fruticosa that inhibit NF-kappaB activation and related gene expression” (J Nat Prod, 2008).

Each structure is given as a SMILES string. Active and inactive are the calls of the source. The rule behind the calls is not given here.

Experiment [1] in a line: Inhibition of LPS-induced NF-kappaB activation in mouse RAW264.7 cells by SEAP reporter gene assay. Type of experiment: cell-based. An outline of the steps:
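RAW264.7 cells transiently transfected with a plasmid carrying eight κB elements driving SEAP, seeded at 5 × 10^4 cells/well, 3 h at 37 °C. Compounds in DMSO (final 0.01%) plus LPS 1 µg mL-1 for 24 h. Supernatant heated 65 °C 10 min, then SEAP buffer and p-nitrophenyl phosphate, 37 °C 4 h, OD 405 nm. Means ± SD of three experiments.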
On the technique in general: In a reporter assay the amount or activity of a reporter protein is the signal.

Experiment [2] is described as follows: Inhibition of TNF-alpha-induced NF-kappaB activation in human HeLa cells by SEAP reporter gene assay. Type of experiment: cell-based. The essentials: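 HeLa cells transiently transfected with an 8×κB-SEAP reporter plasmid, seeded at 5 × 10^4 cells/well, 3 h at 37 °C. Compounds in DMSO (final 0.01%) with TNF-α 10 ng mL-1 for 24 h. Supernatant heat-treated 65 °C 10 min, substrate p-nitrophenyl phosphate, 37 °C 4 h, absorbance 405 nm. Means ± SD, three experiments.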

Experiment [3] concerns MCF7. The experiment can be described thus: Induction of apoptosis in human MCF7 cells assessed as down regulation of cIAP2 by Western blot analysis. Type of experiment: functional, cell-based. An outline of the steps:
(§1)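 MCF-7 cells plated at 70% confluence and incubated overnight at 37 °C. Pretreated 30 min with compounds in DMSO (final DMSO 0.001%), then stimulated with TNF-α (20 ng mL-1) for 24 h. Total lysates in NP-40 lysis buffer were resolved by 10% SDS-PAGE and immunoblotted with specific antibodies (1:1000, overnight, 4 °C). ECL detection with α-tubulin as loading control.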
(In general: In western blotting, separated proteins are transferred to a membrane and probed.)

Experiment [4] concerns MCF7. Kind of experiment: Induction of apoptosis in human MCF7 cells assessed as suppression of MMP9 by Western blot analysis. Type of experiment: functional, cell-based. The essentials: as §1
Experiment [5] relates to MCF7. The experiment can be described thus: Blockade of TNF-alpha-induced COX2 induction in human MCF7 cells by Western blot analysis. Type of experiment: functional, cell-based. The essentials: as §1
Experiment [6] concerns MCF7. Kind of experiment: Inhibition of TNF-alpha-induced NF-kappaB DNA binding activity in human MCF7 cells by electrophoretic shift mobility assay. Type of experiment: cell-based. The essentials:
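MCF-7 cells at 70% confluence preincubated 30 min with compounds (DMSO final 0.001%), then TNF-α 20 ng mL-1 for 60 min. Nuclear extracts from hypotonic swelling and high-salt extraction, bound 20 min at room temperature to a 32P end-labeled NF-κB oligonucleotide. Excess unlabeled NF-κB and AP-1 oligonucleotides served as competitors.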

Experiment [7] deals with MCF7. Kind of experiment: Suppression of TNF-alpha-induced expression of iNOS in human MCF7 cells at 10 uM by Western blot analysis. Type of experiment: functional, cell-based. An outline of the steps:
(§2)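 MCF-7 cells plated at 70% confluence and kept overnight at 37 °C. Compound (DMSO final 0.001%) added for 30 min, then TNF-α 20 ng mL-1 for 24 h. Total lysates run on 10% SDS-PAGE and blotted, primary antibody overnight at 4 °C, ECL detection, α-tubulin as loading control.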

Experiment [8] concerns MCF7. The experiment can be described thus: Suppression of TNF-alpha-induced expression of iNOS in human MCF7 cells at 3 uM by Western blot analysis. Type of experiment: functional, cell-based. The essentials:
as §2

The test system of experiment [9] is MCF7. The experiment can be described thus: Induction of apoptosis in human MCF7 cells assessed as down regulation of cIAP1 by Western blot analysis. Type of experiment: functional, cell-based. The essentials: as §1

The term IC50 denotes the concentration that gives 50% inhibition. Lower therefore signals inhibition by little substance. Take `COc1cc2c(cc1OC)[C@]1(O)C(=O)c3c(O)cc4c(c3O[C@@H]1CO2)C=CC(C)(C)O4`: the IC50 in experiment [1] is 4210 nM; in experiment [2] it was 190 nM.

On to `COc1c(C/C=C(\C)CCC=C(C)C)c(O)cc(CCc2ccccc2)c1C(=O)O`, for which the IC50 was determined as 2440 nM in experiment [1] and 1130 nM in [2].

`CC(C)=CCC/C(C)=C/Cc1c(O)cc(CCc2ccccc2)c(C(=O)O)c1O`: the IC50 in experiment [1] was determined as 3140 nM; in experiment [2] it was 1560 nM.

For `COC1=CC(=O)[C@]2(C=C1OC)OC[C@H]1Oc3c4c(cc(O)c3C(=O)[C@H]12)OC(C)(C)C=C4`, the values for the IC50 in experiment [1] and in [2] were 7650 nM and 2120 nM, respectively. Besides, the outcome with MCF7 [3], in the experiment with MCF7 [4], in the experiment on MCF7 [5], with MCF7 [7], with MCF7 [8] and with MCF7 [9] was Active. The Activity result with MCF7 [6] is “Dose-dependent effect”.

With `COc1c(CC=C(C)C)c(O)cc(CCc2ccccc2)c1C(=O)O`, the results for the IC50 in experiment [1] and in experiment [2] were 3020 nM and 1750 nM, respectively.

For the molecule `COc1cc(CCc2ccccc2)c(C(=O)O)c(O)c1CC=C(C)C` [AMORFRUTIN A], the IC50 in [1] worked out at 4170 nM; in [2] it was 840 nM. Further, in the experiment with MCF7 [6], the Activity result is “Dose-dependent effect”. Also, the result with MCF7 [7] and in the experiment with MCF7 [8] was Active.

For `CC(C)=CCC/C(C)=C/Cc1c(O)cc(/C=C/c2ccccc2)cc1O` [AMORPHASTILBOL], the IC50 in [1] was found to be 680 nM; in [2], 260 nM.

Take `COC1=CC(=O)[C@]2(C=C1OC)OC[C@H]1Oc3c(ccc4c3C=CC(C)(C)O4)C(=O)[C@H]12` [AMORPHISPIRONONE]: the figures for the IC50 in experiment [1] and in [2] were 13900 nM and 7390 nM, respectively.

Regarding `CC1=C(O)C(=O)C=C2C1=CC=C1[C@@]2(C)CC[C@@]2(C)[C@@H]3C[C@](C)(C(=O)O)CC[C@]3(C)CC[C@]12C` [CELASTROL], the values for the IC50 in experiment [1] and in experiment [2] were 300 nM and 150 nM, respectively.

In the case of `COc1cc2c(cc1OC)[C@@H]1C(=O)c3ccc4c(c3O[C@@H]1CO2)C=CC(C)(C)O4` [DEGUELIN], the IC50 turned out to be 1750 nM in experiment [1] and 220 nM in experiment [2].

Take `COc1cc2c(cc1OC)[C@]1(O)C(=O)c3ccc4c(c3O[C@@H]1CO2)C=CC(C)(C)O4` [TEPHROSIN]: the IC50 in [1] is 2000 nM; in experiment [2], 110 nM. In addition, the result with MCF7 [3], in the experiment with MCF7 [4], in the experiment with MCF7 [5], in the experiment on MCF7 [7], in the experiment with MCF7 [8] and with MCF7 [9] was Active. Besides, in the experiment on MCF7 [6], the Activity result is “Dose-dependent effect”.

Turning to `CC(C)=CCC/C(C)=C/Cc1c(O)ccc(C(=O)/C=C/c2ccc(O)cc2)c1O` [XANTHOANGELOL], the IC50 was determined as 1830 nM in [1] and 1030 nM in experiment [2].
